Data set [1] relates to BR+ and BR- cell lines. Description: internalization of fluorescence-labeled paclitaxel by CFM and flow cytometry. The class given is cell-based. As to conditions: Figure S1. The method, boiled down:
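After probe exposure, cells trypsinised if needed, washed twice in PBS and resuspended in PBS. Flow cytometry: 488 nm excitation, emission at 530 nm (30 nm bandpass, 515–545 nm), about 10,000 cells counted per experiment, FITC fluorescence distribution analysed. Confocal: two-photon laser-scanning microscope, 488 nm excitation, emission 527 ± 23 nm (505–550 nm bandpass), cells on uncoated coverslip slide.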

In data set [2] the test system is MX-1 human breast carcinoma cell line (BR+). Description: standard MTT cytotoxicity assay, continuous incubation. The data set is classed as cell-based.
The test system of data set [3] is L1210 murine lymphocytic leukemia cell line (BR−). Described as above. The data set is classed as cell-based. Particulars: read-out: Cytotoxicity IC50, L1210; incubation at 37 °C for 48 h.
Data set [4] relates to WI38 human lung fibroblast cell line (BR−). The description is as above. The class given is cell-based.
Data set [5] concerns ID8 murine ovarian carcinoma cell line (BR+). The description is as above. The data set is classed as cell-based. Particulars: read-out: Cytotoxicity IC50, ID8; incubation at 37 °C for 48 h.
The subject of data set [6] is BR+ cancer cell lines (MX-1, L1210FR, ID8). As to the kind of experiment: MTT cytotoxicity, text summaries pooled over BR+ cancer cell lines. The data set is classed as cell-based. The method, boiled down:
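Adherent cells seeded at 8,000–10,000/well and held 24 h at 37 °C before dosing; leukemia cells at 0.5–0.8 × 10^4/well suspended directly in test solutions. Final 0.5–5,000 nM from DMSO stocks, 37 °C, 5% CO2, 48 h or 72 h. Assay 2: 24 h exposure, PBS wash, GSH-OEt (6 equiv. to conjugate) added, further 48 h. MTT 0.5 mg/mL in PBS, 3 h, 37 °C.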

The subject of data set [7] is L1210FR murine lymphocytic leukemia cell line (BR+). As to the kind of experiment: standard MTT cytotoxicity assay, continuous incubation. The data set is classed as cell-based.
Data set [8] deals with L1210 (BR−) cells. Description: internalization by confocal fluorescence microscopy and flow cytometry. Particulars: 5 µM, 37 °C. The data set is classed as cell-based, murine.
Data set [9] deals with BR+ cancer cell lines (L1210FR, MX-1, ID8). As to the kind of experiment: internalization by confocal fluorescence microscopy and flow cytometry. The class given is cell-based. As to conditions: 5 µM, 37 °C. The method, boiled down:
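Adherent cells were seeded at 5 × 10^5 cells/mL overnight, then given medium containing 5 µM fluorescent probe. For leukemia cells, 1 mM DMSO stock was spiked into fresh suspensions to 5 µM final. Incubation ran 30 min–24 h at 37 °C; cells were then trypsinized as needed and washed twice in PBS. Flow cytometry used 488 nm excitation, 515–545 nm emission, ~10,000 cells. Confocal imaging used 488 nm excitation, 505–550 nm bandpass, 63× water objective.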

For data set [10], the system named is WI38 (BR−) cells. Description: internalization by confocal fluorescence microscopy and flow cytometry. The class given is cell-based, human. Particulars: 5 µM, 37 °C.
Data set [11] concerns L1210FR murine lymphocytic leukemia cell line (BR+). Description: MTT Assay 3: 24 h incubation, GSH-OEt addition without washing, further 48 h. The data set is classed as cell-based. As to conditions: read-out: Cytotoxicity IC50, L1210FR, Assay 3, GSH-OEt (6 equiv.) added without wash, additional 48 h. The method, boiled down:
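L1210FR suspension cells in supplemented RPMI-1640 were exposed to test compound at 37 °C for 24 h; DMSO ≤1%. GSH-OEt (6 equiv.) in medium was then added directly, without washing, for a further 48 h (72 h total). Viability was read by MTT (0.5 mg/mL in PBS, 3 h, 37 °C), solubilized in 0.1 N HCl/isopropanol with 10% Triton X-100, at 570 nm. IC50 by four-parameter logistic fit; triplicate runs.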

The subject of data set [12] is MX-1 human breast carcinoma cell line (BR+). Description: MTT Assay 2: 24 h incubation, PBS wash, GSH-OEt addition, further 48 h. The class given is cell-based. As to conditions: read-out: Cytotoxicity IC50, MX-1, Assay 2, GSH-OEt (6 equiv.), additional 48 h. The method, boiled down: (§1)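 Cells grown in supplemented RPMI-1640 (5% FBS, 5% NuSerum, 1% PenStrep) at 37 °C, 5% CO2, then seeded at 0.5–1.5 × 10^4 cells/well. Test compound (from DMSO stock; DMSO ≤1%) was added for 24 h at 37 °C. Medium was then removed, cells were washed with PBS, and GSH-OEt (6 equiv. to conjugate) in fresh medium was added for 48 h more (72 h total). MTT (0.5 mg/mL, 3 h), formazan dissolved in acidic isopropanol/Triton X-100, A570. IC50 from four-parameter logistic fit; triplicate.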

Data set [13] concerns L1210FR murine lymphocytic leukemia cell line (BR+). The data set is described as above. The class given is cell-based. Particulars: read-out: Cytotoxicity IC50, L1210FR, Assay 2, GSH-OEt (6 equiv.), additional 48 h. The method, boiled down: as §1
Where [14] appears, read: read-out: Cytotoxicity IC50, MX-1, Assay 1, 37 °C, 72 h, no GSH-OEt.
The mark [15] stands for this setting: read-out: Cytotoxicity IC50, MX-1, incubation at 37 °C for 48 h.
Where [16] appears, read: read-out: Cytotoxicity IC50, WI38, Assay 1, 37 °C, 72 h, no GSH-OEt.
Setting [17] is: read-out: Cytotoxicity IC50, WI38, incubation at 37 °C for 48 h.
[18] abbreviates: read-out: Cytotoxicity IC50, L1210FR, Assay 1, 37 °C, 72 h, no GSH-OEt.
Where [19] appears, read: read-out: Cytotoxicity IC50, L1210FR, incubation at 37 °C for 48 h.

Read-outs that look alike come from different tables or passages of the source.

Regarding “7-(4-Fluoresceinyl)butanoylpaclitaxel [compound 6]”, the “internalization across BR+ and BR- cell lines” value in data set [1] is “nonspecific internalization”.

Turning to `CC(=O)O[C@@]12CO[C@@H]1C[C@H](O)[C@@]1(C)C(=O)[C@H](OC(=O)C3CC3)C3=C(C)[C@@H](OC(=O)[C@H](O)[C@H](C=C(C)C)NC(=O)OC(C)(C)C)C[C@@](O)([C@@H](OC(=O)c4ccccc4)[C@H]21)C3(C)C` [Taxoid 3, SB-T-1214, reference compound], the IC50 turned out to be 2.66 ± 0.16 nM in data set [2] (setting [14]); 4.13 ± 2.59 nM in [2] (setting [15]); 7.05 ± 1.38 nM in data set [3]; 4.89 ± 2.24 nM in data set [4] (setting [16]); 5.23 ± 0.27 nM in [4] (setting [17]); 0.17 ± 0.14 nM in [5]. Also, the concentration for half-maximal inhibition (IC50) is 2.32 to 2.66 nM in data set [6] (read-out: Cytotoxicity IC50, MX-1 and L1210FR, free drug, range, 72 h incubation (Assay 1)); 2.32 ± 1.41 nM in [7] (setting [18]); 4.18 ± 1.8 nM in [7] (setting [19]).

For Biotin-NH-PEG3-(CH2)2-NH-FITC [probe 5], the “internalization into L1210 cells” value in data set [8] is “no appreciable internalization”. Also, in data set [9], the “internalization into BR+ cancer cell lines” value is “highly target-specific and efficient internalization”. In addition, the “internalization into WI38 cells” value in data set [10] is “no appreciable internalization”.

On to “Biotin-(SS-Linker)-SB-T-1214 [conjugate 4]”, for which the IC50 in data set [2] (setting [14]) came out at 4.66 ± 0.87 nM; in [2] (setting [15]) it was 15.4 ± 4.2 nM; in [3] it was 481 ± 34 nM; in [4] (setting [16]), 645 ± 97 nM; in [4] (setting [17]), 670 ± 89 nM; in data set [11], 2.92 ± 2.34 nM. The IC50 in [5] was 4.32 ± 1.58 nM; in data set [12], 3.85 ± 0.14 nM; in data set [13] it was 5.15 ± 2.85 nM; in data set [6] (read-out: Cytotoxicity IC50, BR+ cancer cells (MX-1, L1210FR), Assay 2, range, 24 h, PBS wash, GSH-OEt, additional 48 h) it was 3.85 to 6.6 nM; in data set [7] (setting [18]), 12.3 ± 2.8 nM; in [7] (setting [19]), 13.4 ± 6.8 nM. For the same compound, the “potency times lower than free taxoid 3 against three BR+ cancer cell lines” value in data set [6] (48 h incubation) was 3–30 times. Also, in data set [6] (Assay 2), the “cancer cell selectivity (BR-specificity), BR+ cancer cells vs BR− WI38 cells” value is reported as “two-orders of magnitude difference”.

Source of the values: article PMC4359053 (Journal of medicinal chemistry, 2015).
